In assay [1] the target is T1, Tyrosine-protein kinase JAK2 (Homo sapiens, UniProt O60674). The experiment in a line: Inhibition of N-terminal His-tagged human JAK2 catalytic domain (826 to 1132 resiudes) expressed in baculovirus expression system using FAM-labeled peptide as substrate preincubated for 10 mins followed by substrate addition measured after 1 hr in presence of ATP by mobility shift assay. Put shortly: (§1)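 Caliper mobility-shift assay with recombinant kinase in 50 mM HEPES pH 7.5, 0.0015% Brij-35. Compound was diluted from DMSO and preincubated with enzyme for 10 min at room temperature. FAM-labeled peptide plus ATP was then added and the reaction run for 1 h at 28 °C. It was stopped with an EDTA (50 mM) buffer. Conversion gave percent inhibition relative to max/min controls, and IC50 came from a four-parameter Hill fit. Duplicate wells were used.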
T1 sequence (O60674 whole entry, the tested form may be a part): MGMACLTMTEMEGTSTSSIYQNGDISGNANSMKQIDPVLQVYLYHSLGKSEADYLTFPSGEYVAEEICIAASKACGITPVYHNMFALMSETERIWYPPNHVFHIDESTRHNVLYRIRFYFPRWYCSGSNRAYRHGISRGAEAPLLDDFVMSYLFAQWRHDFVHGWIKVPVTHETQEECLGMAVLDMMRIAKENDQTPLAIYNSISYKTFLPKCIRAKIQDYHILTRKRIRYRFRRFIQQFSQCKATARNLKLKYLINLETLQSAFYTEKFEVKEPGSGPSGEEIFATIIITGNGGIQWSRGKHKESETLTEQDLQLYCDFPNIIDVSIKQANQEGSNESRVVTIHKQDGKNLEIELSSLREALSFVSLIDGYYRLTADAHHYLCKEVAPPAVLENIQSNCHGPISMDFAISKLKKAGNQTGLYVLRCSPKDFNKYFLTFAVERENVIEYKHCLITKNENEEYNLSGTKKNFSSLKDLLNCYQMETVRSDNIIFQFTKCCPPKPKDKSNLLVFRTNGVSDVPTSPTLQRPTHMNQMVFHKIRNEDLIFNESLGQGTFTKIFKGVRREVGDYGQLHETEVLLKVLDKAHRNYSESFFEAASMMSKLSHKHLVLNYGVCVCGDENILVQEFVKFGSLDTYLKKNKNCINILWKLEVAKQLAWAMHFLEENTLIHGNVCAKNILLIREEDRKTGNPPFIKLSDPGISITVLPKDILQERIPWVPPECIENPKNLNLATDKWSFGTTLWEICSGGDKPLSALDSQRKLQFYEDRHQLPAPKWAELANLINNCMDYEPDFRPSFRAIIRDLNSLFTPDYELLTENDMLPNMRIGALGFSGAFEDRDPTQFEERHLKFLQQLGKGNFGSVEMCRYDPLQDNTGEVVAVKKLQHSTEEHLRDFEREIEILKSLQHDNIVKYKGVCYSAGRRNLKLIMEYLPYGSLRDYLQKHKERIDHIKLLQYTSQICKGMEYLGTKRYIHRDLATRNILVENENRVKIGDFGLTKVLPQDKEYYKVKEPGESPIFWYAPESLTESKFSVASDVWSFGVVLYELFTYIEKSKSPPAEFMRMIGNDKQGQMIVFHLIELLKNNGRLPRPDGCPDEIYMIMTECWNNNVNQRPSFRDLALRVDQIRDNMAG

The next assay deals with HEL. The experiment in a line: Antiproliferative activity against human HEL cells assessed as growth inhibition after 72 hrs by CCK-8 assay. In kind it is functional. In outline:
(§2)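 CCK-8 viability readout. Cells were cultured in RPMI 1640 with 10% FBS and 1% penicillin/streptomycin and seeded at 3000 (HEL), 5000 (MV4-11) or 3000 (HL60) cells/well. Increasing compound concentrations were applied for 72 h, then CCK-8 was added for a further 3 h and absorbance read at 450 nm. Inhibition = (1−A_sample/A_control)×100, normalized to DMSO controls. Value is the mean of three independent measurements, obtained by curve fitting.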

Another assay has as its system HL-60. The experiment in a line: Antiproliferative activity against human HL60 cells assessed as growth inhibition after 72 hrs by CCK-8 assay. In kind it is functional. Conditions: HL-60, 72 h. Put shortly: as §2
In assay [2] the target is T1, Tyrosine-protein kinase JAK2. The experiment in a line: Inhibition of N-terminal His-tagged human JAK2 catalytic domain (826 to 1132 resiudes) expressed in baculovirus expression system at 100 nM using FAM-labeled peptide as substrate preincubated for 10 mins followed by substrate addition measured after 1 hr in presence of ATP by mobility shift assay relative to control. Put shortly:
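Single-concentration (100 nM) percent inhibition in the mobility-shift JAK2 assay. Enzyme was preincubated with compound for 10 min at room temperature in HEPES pH 7.5/Brij-35 buffer. FAM-peptide and ATP were then added and the reaction run for 1 h at 28 °C before EDTA stop. Inhibition = (max−conversion)/(max−min)×100. Each compound was tested at least twice and the values averaged.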

For assay [3], the target named is T2, Receptor-type tyrosine-protein kinase FLT3 (Homo sapiens, UniProt P36888).
T2 sequence (P36888 whole entry): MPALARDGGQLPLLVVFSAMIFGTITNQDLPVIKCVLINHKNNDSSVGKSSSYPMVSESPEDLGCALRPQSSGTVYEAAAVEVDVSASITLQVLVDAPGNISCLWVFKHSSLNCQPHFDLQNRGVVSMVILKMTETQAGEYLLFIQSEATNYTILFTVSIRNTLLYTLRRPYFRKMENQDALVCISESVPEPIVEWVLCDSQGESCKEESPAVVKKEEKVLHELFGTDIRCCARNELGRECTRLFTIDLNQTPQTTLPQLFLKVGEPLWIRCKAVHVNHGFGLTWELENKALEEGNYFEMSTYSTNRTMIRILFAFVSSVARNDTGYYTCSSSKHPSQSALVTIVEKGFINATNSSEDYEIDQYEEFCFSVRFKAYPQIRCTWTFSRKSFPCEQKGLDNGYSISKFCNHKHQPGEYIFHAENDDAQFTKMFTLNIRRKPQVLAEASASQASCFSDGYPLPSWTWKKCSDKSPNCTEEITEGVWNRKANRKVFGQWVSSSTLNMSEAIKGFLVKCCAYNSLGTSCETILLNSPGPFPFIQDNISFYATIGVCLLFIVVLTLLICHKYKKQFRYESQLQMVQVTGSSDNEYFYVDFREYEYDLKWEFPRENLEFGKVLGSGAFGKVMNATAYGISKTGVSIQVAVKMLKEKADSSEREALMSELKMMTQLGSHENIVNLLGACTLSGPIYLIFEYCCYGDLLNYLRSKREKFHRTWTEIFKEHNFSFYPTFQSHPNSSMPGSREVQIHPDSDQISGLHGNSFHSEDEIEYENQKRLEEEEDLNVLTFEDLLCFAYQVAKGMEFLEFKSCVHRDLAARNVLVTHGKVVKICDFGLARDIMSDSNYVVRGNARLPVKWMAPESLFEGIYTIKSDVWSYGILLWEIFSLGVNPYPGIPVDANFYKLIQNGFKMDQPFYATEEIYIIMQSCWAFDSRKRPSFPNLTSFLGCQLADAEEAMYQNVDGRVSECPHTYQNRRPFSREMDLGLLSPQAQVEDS
The experiment in a line: Inhibition of N-terminal GST-tagged human FLT3 cytoplasmic domain (564 to 993 residues) expressed in baculovirus expression system musing FAM-labeled peptide as substrate preincubated for 10 mins followed by substrate addition measured after 1 hr in presence of ATP by mobility shift assay. Put shortly:
as §1

Assay [4] concerns the target Receptor-type tyrosine-protein kinase FLT3 (Homo sapiens) (UniProt P36888). To be noted: at 100 nM.
The next assay concerns MV4-11. Briefly: Antiproliferative activity against human MV4-11 cells assessed as growth inhibition after 72 hrs by CCK-8 assay. Conditions: MV4-11, 72 h. In kind it is functional. In outline:
as §2
(Formazan colour is commonly taken as a measure of viable cells.)

Where only a bound is given, the exact number is not on record here.

In ChEMBL document CHEMBL4359878, “Discovery of 4-piperazinyl-2-aminopyrimidine derivatives as dual inhibitors of JAK2 and FLT3” (Eur J Med Chem, 2019) one finds IC50, GI50 and inhibition data, which are given here for two molecules.

On to `NS(=O)(=O)c1ccc(NC(=O)N2CCN(c3ccnc(Nc4ccc(N5CCOCC5)cc4)n3)CC2)cc1`, for which the half-inhibitory concentration (IC50) was determined as 0.0093 µM in assay [1] and 0.03 µM in assay [3]. For the same molecule, the GI50 with HEL, with HL-60 and in the assay on MV4-11 was over 50 µM each time. The inhibition in assay [2] came to 86%; in assay [4], 79.7%.

Take `CC(=O)c1ccc(NC(=O)N2CCN(c3ccnc(Nc4ccc(N5CCN(C)CC5)cc4)n3)CC2)cc1`: the IC50 is 0.0138 µM in assay [1] and 0.012 µM in assay [3]. Besides, the results for the GI50 with HEL, in the assay on HL-60 and in the assay on MV4-11 were 14.1 µM, 46.4 µM and 32 µM, respectively. The inhibition in assay [2] is 80.8%; in assay [4], 87.5%.

A word on the IC50: it is the concentration that inhibits the measured activity by half. In general, GI50 refers to the concentration that inhibits growth by half. For orientation: inhibition means the share of the control response that was lost under treatment.
